The record followed here is ChEMBL document CHEMBL1240399 (Antimicrob Agents Chemother, 2010).

SMILES strings stand for the structures. pIC50: −log10 of the molar value. Converted amounts (≈) assume the structure as drawn.

In experiment [1] the test system is Pseudomonas aeruginosa. Briefly: Antibacterial activity against Pseudomonas aeruginosa NL68 expressing GES-13 beta lactamase. It counts as functional.
The test system of experiment [2] is Escherichia coli. Briefly: Antibacterial activity against Escherichia coli DH5alpha pB-ges-1. It counts as functional.
Experiment [3] relates to Escherichia coli. Briefly: Antibacterial activity against Escherichia coli DH5alpha pB-ges-13 plasmid. In kind it is functional.
Experiment [4] concerns Escherichia coli. Briefly: Antibacterial activity against Escherichia coli DH5alpha. It counts as functional.
Experiment [5] deals with Escherichia coli. Briefly: Antibacterial activity against Escherichia coli DH5alpha pB-ges-13 plasmid in presence of 2 ug/ml clavulanic acid. It counts as functional.
Experiment [6] relates to Escherichia coli. Briefly: Antibacterial activity against Escherichia coli DH5alpha pB-ges-1in presence of 2 ug/ml clavulanic acid. In kind it is functional.
Experiment [7] has as its system Escherichia coli. Briefly: Antibacterial activity against Escherichia coli DH5alpha in presence of 2 ug/ml clavulanic acid. In kind it is functional.
For experiment [8], the system named is Pseudomonas aeruginosa. Briefly: Antibacterial activity against Pseudomonas aeruginosa NL68 expressing GES-13 beta lactamase in presence of 4 ug/ml Tazobactam. It counts as functional.
In experiment [9] the test system is Pseudomonas aeruginosa. The experiment in a line: microbe, parasite or virus in culture. The following applies: NL68.
Experiment [10] relates to Escherichia coli. The experiment in a line: microbe, parasite or virus in culture. To be noted: DH5alpha.
Experiment [11] relates to Escherichia coli. Briefly: microbe, parasite or virus in culture. The following applies: DH5alpha. The source holds these as a separate data set.
In experiment [12] the test system is Escherichia coli. The experiment in a line: microbe, parasite or virus in culture. To be noted: DH5alpha. The source holds these as a separate data set.
The target in another experiment is Beta-lactamase GES-13 (Pseudomonas aeruginosa, UniProt D1MIX9). The experiment in a line: Inhibition of Pseudomonas aeruginosa GES-13 beta lactamase. The method in brief:
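GES-13 purified from E. coli DH5α carrying pB-ges13: sonicated in 20 mM Tris pH 8.0, then Q-Sepharose and S-Sepharose chromatography, >95% pure by SDS-PAGE. Enzyme preincubated with a range of inhibitor concentrations for 3 min at 30°C. Residual hydrolysis of 100 μM cephalothin reporter followed spectrophotometrically. Value given as IC50.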

The pIC50 is the negative decadic logarithm of the IC50, by convention in mol/L.

Chain of Beta-lactamase GES-13 (D1MIX9 whole entry): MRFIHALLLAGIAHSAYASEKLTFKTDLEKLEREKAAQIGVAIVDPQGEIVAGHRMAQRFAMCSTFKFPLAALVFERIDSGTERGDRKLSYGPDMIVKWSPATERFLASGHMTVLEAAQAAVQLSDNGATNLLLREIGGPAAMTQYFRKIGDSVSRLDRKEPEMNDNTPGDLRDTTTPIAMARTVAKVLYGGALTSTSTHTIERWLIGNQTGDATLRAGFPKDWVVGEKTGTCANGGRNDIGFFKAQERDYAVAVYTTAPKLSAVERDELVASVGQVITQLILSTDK

As for `CO/N=C(\C(=O)N[C@@H]1C(=O)N2C(C(=O)[O-])=C(C[N+]3(C)CCCC3)CS[C@H]12)c1csc(N)n1`, the MIC in the experiment with Pseudomonas aeruginosa [1] turned out to be 64 µg/mL (≈ 133 µM); against Escherichia coli [2], 1 µg/mL (≈ 2.08 µM).

Turning to `CC1(C)S[C@@H]2[C@H](NC(=O)[C@H](N)c3ccc(O)cc3)C(=O)N2[C@H]1C(=O)O` [AMOXICILLIN], the MIC is at least 512 µg/mL in the experiment on Escherichia coli [3]; at least 512 µg/mL in the experiment on Escherichia coli [2]; 2 µg/mL (≈ 5.47 µM) with Escherichia coli [4]; 32 µg/mL in the experiment on Escherichia coli [5]; 64 µg/mL in the experiment with Escherichia coli [6]; 2 µg/mL in the experiment with Escherichia coli [7].

Turning to `C[C@H]1[C@H](NC(=O)/C(=N\OC(C)(C)C(=O)O)c2csc(N)n2)C(=O)N1S(=O)(=O)O` [AZTREONAM], the MIC against Escherichia coli [3] was determined as 8 µg/mL (≈ 18.4 µM); against Escherichia coli [2] it was 1 µg/mL (≈ 2.3 µM).

As for `N[C@@H](C(=O)N[C@@H]1C(=O)N2C(C(=O)O)=C(Cl)CS[C@H]12)c1ccccc1` [CEFACLOR ANHYDROUS], the MIC with Escherichia coli [3] is at least 512 µg/mL; against Escherichia coli [2], at least 512 µg/mL; against Escherichia coli [4], 4 µg/mL (≈ 10.9 µM).

As for `CO/N=C(\C(=O)N[C@@H]1C(=O)N2C(C(=O)O)=C(COC(C)=O)CS[C@H]12)c1csc(N)n1` [CEFOTAXIME], the MIC is 8 µg/mL (≈ 17.6 µM) in the experiment on Escherichia coli [3], 4 µg/mL (≈ 8.78 µM) in the experiment on Escherichia coli [2] and 0.12 µg/mL (≈ 0.263 µM) against Escherichia coli [4].

Turning to `CO[C@@]1(NC(=O)Cc2cccs2)C(=O)N2C(C(=O)O)=C(COC(N)=O)CS[C@@H]21` [CEFOXITIN], the values for the MIC in the experiment on Escherichia coli [3], in the experiment on Escherichia coli [2] and in the experiment on Escherichia coli [4] were 8 µg/mL (≈ 18.7 µM), 8 µg/mL (≈ 18.7 µM) and 4 µg/mL (≈ 9.36 µM), respectively.

For the compound `CC(C)(O/N=C(\C(=O)N[C@@H]1C(=O)N2C(C(=O)[O-])=C(C[n+]3ccccc3)CS[C@H]12)c1csc(N)n1)C(=O)O` [CEFTAZIDIME], the MIC against Pseudomonas aeruginosa [1] was at least 512 µg/mL; against Escherichia coli [3] it was at least 512 µg/mL; against Escherichia coli [2], 256 µg/mL (≈ 468 µM); in the experiment on Escherichia coli [4], 0.5 µg/mL (≈ 0.915 µM); with Escherichia coli [5], 16 µg/mL; in the experiment on Escherichia coli [6], 16 µg/mL. Besides, the MIC with Escherichia coli [7] was 0.5 µg/mL; with Pseudomonas aeruginosa [8], 256 µg/mL; in the experiment on Pseudomonas aeruginosa [9] it was at least 512 µg/mL; with Escherichia coli [10] it was 4 µg/mL (≈ 7.32 µM); against Escherichia coli [11], 16 µg/mL (≈ 29.3 µM); with Escherichia coli [12], 0.5 µg/mL (≈ 0.915 µM).

Turning to `CO/N=C(\C(=O)N[C@@H]1C(=O)N2C(C(=O)O)=C(CSc3nc(=O)c(O)nn3C)CS[C@H]12)c1csc(N)n1` [CEFTRIAXONE], the MIC in the experiment on Escherichia coli [3] worked out at 16 µg/mL (≈ 28.9 µM); with Escherichia coli [2], 16 µg/mL (≈ 28.9 µM); against Escherichia coli [4], 0.12 µg/mL (≈ 0.216 µM).

With `CO/N=C(\C(=O)N[C@@H]1C(=O)N2C(C(=O)O)=C(COC(N)=O)CS[C@H]12)c1ccco1` [CEFUROXIME], the figures for the MIC against Escherichia coli [3], in the experiment with Escherichia coli [2] and in the experiment with Escherichia coli [4] were at least 512 µg/mL, at least 512 µg/mL and 2 µg/mL (≈ 4.71 µM), respectively.

For the compound `C[C@@H](O)[C@H]1C(=O)N2C(C(=O)O)=C(SCCNC=N)C[C@H]12` [IMIPENEM ANHYDROUS], the MIC in the experiment with Pseudomonas aeruginosa [1] was found to be 16 µg/mL (≈ 53.4 µM); in the experiment with Pseudomonas aeruginosa [8] it was 16 µg/mL. Also, the pIC50 at Beta-lactamase GES-13 is 6.82.

On to `C[C@@H](O)[C@H]1C(=O)N2C(C(=O)O)=C(S[C@@H]3CN[C@H](C(=O)N(C)C)C3)[C@H](C)[C@H]12` [MEROPENEM], for which the MIC is 32 µg/mL (≈ 83.4 µM) against Pseudomonas aeruginosa [1], at most 0.06 µg/mL with Escherichia coli [3], at most 0.06 µg/mL in the experiment on Escherichia coli [2] and at most 0.06 µg/mL in the experiment on Escherichia coli [4].

For the compound `CCN1CCN(C(=O)N[C@@H](C(=O)N[C@@H]2C(=O)N3[C@@H]2SC(C)(C)[C@@H]3C(=O)O)c2ccccc2)C(=O)C1=O` [PIPERACILLIN], the MIC with Pseudomonas aeruginosa [1] came out at 256 µg/mL (≈ 495 µM); with Escherichia coli [3], 64 µg/mL (≈ 124 µM); against Escherichia coli [2], 64 µg/mL (≈ 124 µM); in the experiment with Escherichia coli [4], 1 µg/mL (≈ 1.93 µM); in the experiment on Pseudomonas aeruginosa [8], 128 µg/mL; against Escherichia coli [10], 2 µg/mL (≈ 3.86 µM). The MIC against Escherichia coli [11] is 16 µg/mL (≈ 30.9 µM); in the experiment on Escherichia coli [12] it was 0.5 µg/mL (≈ 0.966 µM).

Take `CC1(C)S[C@@H]2[C@H](NC(=O)[C@H](C(=O)O)c3ccsc3)C(=O)N2[C@H]1C(=O)O` [TICARCILLIN]: the MIC in the experiment on Pseudomonas aeruginosa [1] is at least 512 µg/mL; with Escherichia coli [3], at least 512 µg/mL; in the experiment on Escherichia coli [2], at least 512 µg/mL; in the experiment on Escherichia coli [4], 2 µg/mL (≈ 5.2 µM); with Escherichia coli [5], 16 µg/mL; in the experiment on Escherichia coli [6], 32 µg/mL. In addition, the MIC was 2 µg/mL in the experiment on Escherichia coli [7] and at least 512 µg/mL in the experiment with Pseudomonas aeruginosa [9].
